From ChEMBL document CHEMBL1144782, “Isoindolo[2,1-a]quinoxaline derivatives, novel potent antitumor agents with dual inhibition of tubulin polymerization and topoisomerase I” (2008)
Activity calls are given as the source filed them. No cut-off for these calls is given here.

Key:
Tubulin (Sus scrofa) = Tubulin (Sus scrofa) (UniProt P02554+P02550); assay: Inhibition of pig brain tubulin polymerization at 5 uM
EKVX = assay: Antitumor activity against human EKVX cells; type: functional
Procedure, shortened: (§1)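 Run by the NCI in its in vitro disease-oriented screen of about 60 human tumour cell lines. For each line it reports pGI50 (50% net growth inhibition), pTGI (total growth inhibition) and pLC50 (50% net cell death), each as –log molar concentration. Where an effect was not reached within the tested range, the highest tested concentration was used.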

HCT-15 = assay: Antitumor activity against human HCT15 cells; type: functional; procedure, shortened: as §1
HOP-62 = assay: Antitumor activity against human HOP62 cells; type: functional; procedure, shortened: as §1
Jurkat [1] = assay: Cell cycle arrest in human Jurkat cells assessed as accumulation at G2/M phase at 32 nM after 24 hrs by flow cytometry; type: functional
Procedure, shortened: (§2)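 Exponentially growing Jurkat cells (5 × 105) were exposed to compound for 24 h. Cells were then fixed in ice-cold 70% ethanol, lysed with RNase A-containing buffer and stained with propidium iodide. DNA-content histograms from flow cytometry gave G1, S and G2/M fractions.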

RPMI-8226 = assay: Antitumor activity against human RPMI8226 cells; type: functional; procedure, shortened: as §1
[2] = Antitumor activity against human […] cells; type: functional; procedure, shortened: as §1
SR = assay: Antitumor activity against human SR cells; type: functional
Procedure, shortened: (§3)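 NCI 60-cell-line screen. Parameters were GI50 (50% net growth inhibition), TGI and LC50, each reported as –log molar concentration. Where an effect was not reached within the tested range, the highest tested concentration was used in the calculation.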

SF-268 = assay: Antitumor activity against human SF268 cells; type: functional; procedure, shortened: as §1
SNB-75 = assay: Antitumor activity against human SNB75 cells; type: functional; conditions: Homo sapiens, SNB-75; procedure, shortened: as §1
SF-539 = assay: Antitumor activity against human SF539 cells; type: functional; procedure, shortened: as §1
NCI-H522 = assay: Antitumor activity against human NCI-H522 cells; type: functional; procedure, shortened: as §1
T47D = assay: Antitumor activity against human T47D cells; type: functional; procedure, shortened: as §3
LoVo = assay: Growth inhibition of human LoVo cells after 72 hrs by MTT assay; type: functional
Procedure, shortened: (§4)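 Growth inhibition by MTT after 72 h incubation. Resistant sublines: LoVoDoxo and MCF-7 MDR were kept in 0.1 µg/mL doxorubicin; CEMVbl-100 was selected against vinblastine. GI50 given as mean ± SEM of three independent experiments. Resistance index is resistant-line GI50 over parental GI50.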

LOX IMVI = assay: Antitumor activity against human LOXIMVI cells; type: functional; procedure, shortened: as §1
DU-145 = assay: Antitumor activity against human DU145 cells; type: functional; conditions: Homo sapiens, DU-145; read-out: Log LC50 (the source's name) (converted); procedure, shortened: as §1
Jurkat [3] = assay: Cell cycle arrest in human Jurkat cells assessed as accumulation at S phase at 32 nM after 24 hrs by flow cytometry; type: functional; procedure, shortened: as §2
A549 [4] = assay: Disruption of tubulin network in human A549 cells assessed as disaggregation of microtubules at 2.5 uM […]; type: functional, cell-based
ACHN = assay: Antitumor activity against human ACHN cells; type: functional; procedure, shortened: as §1
KM12 = assay: Antitumor activity against human KM12 cells; type: functional; procedure, shortened: as §1
Jurkat [5] = assay: Cell cycle arrest in human Jurkat cells at mitosis at 0.5 uM after 24 hrs; type: functional
Procedure, shortened: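 Exponentially growing Jurkat cells were exposed for 24 h, then pelleted at 400g for 5 min. Hypotonic KCl (75 mM, 4 °C) was applied for 20 min, followed by methanol–acetic acid (3:1) fixation and Giemsa staining. 400 cells per treatment were scored microscopically; mitotic index is the fraction with mitotic figures. Three independent experiments, mean ± SEM.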

U-251 = assay: Antitumor activity against human U251 cells; type: functional; procedure, shortened: as §3
OVCAR-4 = assay: Antitumor activity against human OVCAR4 cells; type: functional; procedure, shortened: as §1
A549 [6] = assay: Disruption of tubulin network in human A549 cells assessed as disaggregation of microtubules at 5 uM […]; type: functional, cell-based
SK-MEL-5 = assay: Antitumor activity against human SKMEL5 cells; type: functional; procedure, shortened: as §1
Salmonidae = assay: Binding affinity to salmon testes DNA by spectrophotometric titration method
Procedure, shortened: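 Absorption titration of salmon testes DNA into a constant drug concentration at varying [drug]/[DNA] ratios. ETN buffer (10 mM Tris, 1 mM EDTA, 10 mM NaCl), pH 7.0, 25 °C. Scatchard isotherms were fitted to the McGhee–von Hippel model for intrinsic binding constant and site size.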

Jurkat [7] = assay: Cell cycle arrest in human Jurkat cells assessed as accumulation at S phase at 250 nM after 24 hrs by flow cytometry; type: functional; procedure, shortened: as §2
MCF7 [8] = assay: Antitumor activity against human MCF7 cells; type: functional; procedure, shortened: as §1
M14 = assay: Antitumor activity against human M14 cells; type: functional; procedure, shortened: as §1
Jurkat [9] = assay: Cell cycle arrest in human Jurkat cells assessed as accumulation at G2/M phase at 250 nM after 24 hrs by flow cytometry; type: functional; procedure, shortened: as §2
HCT-116 = assay: Antitumor activity against human HCT116 cells; type: functional; procedure, shortened: as §1
Jurkat [10] = assay: Cell cycle arrest in human Jurkat cells assessed as accumulation at G1 phase at 32 nM after 24 hrs by flow cytometry; type: functional; procedure, shortened: as §2
MCF7 [11] = assay: Growth inhibition of human multidrug-resistant MCF7 cells after 72 hrs by MTT assay; type: functional; conditions: MCF7, 72 h; procedure, shortened: as §4
OVCAR-5 = assay: Antitumor activity against human OVCAR5 cells; type: functional; procedure, shortened: as §1
MOLT-4 = assay: Antitumor activity against human MOLT4 cells; type: functional; procedure, shortened: as §1
[12] = read-out: Log LC50 (the source's name) (converted)

Chain of Tubulin (Sus scrofa) (P02550 whole entry, looked up): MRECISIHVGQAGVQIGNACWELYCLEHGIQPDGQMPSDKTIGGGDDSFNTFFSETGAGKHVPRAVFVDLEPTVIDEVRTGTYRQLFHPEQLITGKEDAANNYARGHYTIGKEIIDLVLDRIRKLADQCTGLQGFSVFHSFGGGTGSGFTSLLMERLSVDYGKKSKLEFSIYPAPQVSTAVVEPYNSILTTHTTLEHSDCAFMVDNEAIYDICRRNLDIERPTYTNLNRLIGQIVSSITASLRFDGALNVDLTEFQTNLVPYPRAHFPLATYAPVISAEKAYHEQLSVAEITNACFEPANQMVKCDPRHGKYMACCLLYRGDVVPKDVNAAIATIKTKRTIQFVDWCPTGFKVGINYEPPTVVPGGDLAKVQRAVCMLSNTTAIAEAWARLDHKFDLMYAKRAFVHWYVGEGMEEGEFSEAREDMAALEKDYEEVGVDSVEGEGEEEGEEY
Chain of Tubulin (Sus scrofa) (P02554 whole entry, looked up): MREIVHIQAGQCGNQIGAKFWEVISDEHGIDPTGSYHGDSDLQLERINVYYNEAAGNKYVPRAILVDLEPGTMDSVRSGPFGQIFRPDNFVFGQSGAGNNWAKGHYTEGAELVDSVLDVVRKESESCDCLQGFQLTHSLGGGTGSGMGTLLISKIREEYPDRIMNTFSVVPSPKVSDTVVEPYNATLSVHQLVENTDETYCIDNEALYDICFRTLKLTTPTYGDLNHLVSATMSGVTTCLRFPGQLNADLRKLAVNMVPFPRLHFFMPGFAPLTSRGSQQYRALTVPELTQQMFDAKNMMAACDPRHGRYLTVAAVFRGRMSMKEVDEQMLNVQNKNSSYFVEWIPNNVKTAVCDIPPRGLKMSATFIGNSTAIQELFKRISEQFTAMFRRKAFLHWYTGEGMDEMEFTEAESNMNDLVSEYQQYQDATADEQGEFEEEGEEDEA

Structure (SMILES): COc1ccc2c(c1)[nH]c(=O)c1c3ccccc3cn21
- Activity (Tubulin (Sus scrofa)): Active
- GI50 (EKVX): 91.2 nM
- LC50 (50% net cell kill) (EKVX): > 100000 nM
- TGI (EKVX; read-out: pTGI (converted)): 29500 nM
- GI50 (HCT-15): 26.3 nM
- CC50 (HCT-15; [12]): 4570 nM
- TGI (HCT-15; read-out: pTGI (converted)): 1150 nM
- GI50 (HOP-62): 30.9 nM
- LC50 (50% net cell death) (HOP-62): 3890 nM
- TGI (HOP-62; read-out: pTGI (converted)): 1230 nM
- Activity (Jurkat [1]): 28.8%
- GI50 (RPMI-8226): 36.3 nM
- CC50 (RPMI-8226; [12]): 6920 nM
- TGI (RPMI-8226; read-out: pTGI (converted)): 1410 nM
- GI50 [2]: 56.2 nM
- LC50 [2]: 3090 nM
- TGI ([2]; read-out: pTGI (converted)): 741 nM
- GI50 (SR): 10 nM
- LC50 (SR): 75900 nM
- TGI (SR; read-out: pTGI (converted)): 2040 nM
- GI50 (SF-268): 74.1 nM
- CC50 (SF-268; [12]): 87100 nM
- TGI (SF-268; read-out: pTGI (converted)): 2950 nM
- GI50 (SNB-75): 27.5 nM
- LC50 (SNB-75): > 100000 nM
- TGI (SNB-75; read-out: pTGI (converted)): 83.2 nM
- GI50 (SF-539): 22.9 nM
- LC50 (50% net cell kill) (SF-539): 2750 nM
- TGI (SF-539; read-out: pTGI (converted)): 70.8 nM
- GI50 (NCI-H522): 60.3 nM
- CC50 (NCI-H522; [12]): 10000 nM
- TGI (NCI-H522; read-out: pTGI (converted)): 2290 nM
- GI50 (T47D): 47.9 nM
- LC50 (T47D): > 100000 nM
- TGI (T47D; read-out: pTGI (converted)): 4570 nM
- GI50 (LoVo): 130 nM
- GI50 (LOX IMVI): 70.8 nM
- LC50 (50% net cell kill) (LOX IMVI): 4470 nM
- TGI (LOX IMVI; read-out: pTGI (converted)): 1780 nM
- CC50 (DU-145): 4270 nM
- Activity (Jurkat [3]): 44.1%
- Activity (A549 [4]): Active
- GI50 (ACHN): 126 nM
- LC50 (50% net cell kill) (ACHN): 4370 nM
- TGI (ACHN; read-out: pTGI (converted)): 1820 nM
- GI50 (KM12): 33.1 nM
- LC50 (50% net cell death) (KM12): 6030 nM
- TGI (KM12; read-out: pTGI (converted)): 1510 nM
- Activity (Jurkat [5]): 50%
- GI50 (U-251): 43.6 nM
- CC50 (U-251; [12]): 5010 nM
- TGI (U-251; read-out: pTGI (converted)): 1510 nM
- GI50 (OVCAR-4): 91.2 nM
- LC50 (50% net cell kill) (OVCAR-4): > 100000 nM
- TGI (OVCAR-4; read-out: pTGI (converted)): 5130 nM
- Activity (A549 [6]): Active
- GI50 (SK-MEL-5): 28.2 nM
- LC50 (SK-MEL-5): 3470 nM
- TGI (SK-MEL-5; read-out: pTGI (converted)): 1170 nM
- K (Salmonidae): 2.7 10^5/M
- Activity (Jurkat [7]): 44.2%
- GI50 (MCF7 [8]): 28.2 nM
- LC50 (50% net cell kill) (MCF7 [8]): 5500 nM
- TGI (MCF7 [8]; read-out: pTGI (converted)): 1450 nM
- GI50 (M14): 10 nM
- CC50 (M14; [12]): 3630 nM
- TGI (M14; read-out: pTGI (converted)): 12900 nM
- Activity (Jurkat [9]): 55.2%
- GI50 (HCT-116): 39.8 nM
- LC50 (HCT-116): 4470 nM
- TGI (HCT-116; read-out: pTGI (converted)): 1320 nM
- Activity (Jurkat [10]): 27.1%
- GI50 (MCF7 [11]): 150 nM
- GI50 (OVCAR-5): 100 nM
- LC50 (50% net cell death) (OVCAR-5): 77600 nM
- TGI (OVCAR-5; read-out: pTGI (converted)): 7940 nM
- GI50 (MOLT-4): 77.6 nM
- LC50 (MOLT-4): 75900 nM
- TGI (MOLT-4; read-out: pTGI (converted)): 2140 nM
